≈ marks a conversion by molar mass, not a printed value.
Experiments:
[1] = Half life in Balb/c mouse at 1 mg/kg, iv; type: ADME, organism-based; settings: Balb/c, in vivo
Method in brief: (§1)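 Intravenous PK in male Balb/C mice, n=3, at 1 mpk. Vehicle was 30% DMA or 15% NMP, depending on the compound.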

[2] = Apparent clearance in Balb/c mouse at 10 mg/kg, po after 1 hr; type: ADME, organism-based; settings: in vivo
[3] = Thermodynamic solubility of the compound in pH 7.4 solution after 90 mins by UVLC-MS analysis; type: physicochemical; settings: for solubility thermodynamic at 1.5 h: pH 7.4 solution, pH 7.4, read-out: Therm_solubility; for Therm_solubility: buffer, pH 7.4, 1.5 h
physchem [4] = settings: phosphate buffer, pH 7.4
[5] = Oral bioavailability in Balb/c mouse at 10 mg/kg after 1 hr; type: ADME, organism-based; settings: Balb/c, in vivo
Method in brief: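 Male Balb/C mice, n=3. Oral dose of 10 mpk as a homogeneous suspension of crystalline solid in 0.1% Tween 80, 0.1% silicone antifoam, 1% methylcellulose (400 cps) in water. I.v. dose of 1 mpk in 30% DMA or 15% NMP, depending on the compound. Bioavailability was extrapolated from the i.v./p.o. experiments.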

[6] = Clearance in Balb/c mouse at 1 mg/kg, iv; type: ADME, organism-based; settings: Balb/c, in vivo; method in brief: as §1
[7] = Fraction unbound in mouse blood; type: ADME, tissue-based
Mus musculus [8] = assay: Unbound Cmax in Balb/c mouse at 10 mg/kg, po after 1 hr; type: ADME, organism-based; settings: in vivo
in vitro [9] = settings: mouse, liver microsomes
in vitro [10] = settings: human, liver microsomes
Cytochrome P450 3A4 [11] = molecular target: T1, Cytochrome P450 3A4 (Homo sapiens, UniProt P08684)
T1 sequence (P08684 whole entry): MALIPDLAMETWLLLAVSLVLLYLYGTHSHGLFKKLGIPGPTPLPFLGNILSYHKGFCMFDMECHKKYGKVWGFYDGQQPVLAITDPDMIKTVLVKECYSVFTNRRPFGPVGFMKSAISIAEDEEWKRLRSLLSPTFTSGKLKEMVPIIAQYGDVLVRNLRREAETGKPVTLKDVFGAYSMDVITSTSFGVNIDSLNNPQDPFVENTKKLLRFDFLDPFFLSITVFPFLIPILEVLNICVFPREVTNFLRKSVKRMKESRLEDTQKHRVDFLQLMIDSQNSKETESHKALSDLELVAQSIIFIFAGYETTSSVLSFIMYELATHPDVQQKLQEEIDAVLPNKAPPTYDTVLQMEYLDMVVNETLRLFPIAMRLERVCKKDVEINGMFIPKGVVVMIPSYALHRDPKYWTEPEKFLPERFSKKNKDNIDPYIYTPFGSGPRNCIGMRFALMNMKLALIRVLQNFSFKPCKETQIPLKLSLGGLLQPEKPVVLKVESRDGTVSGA

Mus musculus [12] = assay: Unbound AUC (infinity) in Balb/c mouse at 10 mg/kg, po after 1 hr; type: ADME, organism-based; settings: in vivo
[13] = molecular target: T2, Voltage-gated inwardly rectifying potassium channel KCNH2 (Homo sapiens, UniProt Q12809)
T2 sequence (Q12809 whole entry): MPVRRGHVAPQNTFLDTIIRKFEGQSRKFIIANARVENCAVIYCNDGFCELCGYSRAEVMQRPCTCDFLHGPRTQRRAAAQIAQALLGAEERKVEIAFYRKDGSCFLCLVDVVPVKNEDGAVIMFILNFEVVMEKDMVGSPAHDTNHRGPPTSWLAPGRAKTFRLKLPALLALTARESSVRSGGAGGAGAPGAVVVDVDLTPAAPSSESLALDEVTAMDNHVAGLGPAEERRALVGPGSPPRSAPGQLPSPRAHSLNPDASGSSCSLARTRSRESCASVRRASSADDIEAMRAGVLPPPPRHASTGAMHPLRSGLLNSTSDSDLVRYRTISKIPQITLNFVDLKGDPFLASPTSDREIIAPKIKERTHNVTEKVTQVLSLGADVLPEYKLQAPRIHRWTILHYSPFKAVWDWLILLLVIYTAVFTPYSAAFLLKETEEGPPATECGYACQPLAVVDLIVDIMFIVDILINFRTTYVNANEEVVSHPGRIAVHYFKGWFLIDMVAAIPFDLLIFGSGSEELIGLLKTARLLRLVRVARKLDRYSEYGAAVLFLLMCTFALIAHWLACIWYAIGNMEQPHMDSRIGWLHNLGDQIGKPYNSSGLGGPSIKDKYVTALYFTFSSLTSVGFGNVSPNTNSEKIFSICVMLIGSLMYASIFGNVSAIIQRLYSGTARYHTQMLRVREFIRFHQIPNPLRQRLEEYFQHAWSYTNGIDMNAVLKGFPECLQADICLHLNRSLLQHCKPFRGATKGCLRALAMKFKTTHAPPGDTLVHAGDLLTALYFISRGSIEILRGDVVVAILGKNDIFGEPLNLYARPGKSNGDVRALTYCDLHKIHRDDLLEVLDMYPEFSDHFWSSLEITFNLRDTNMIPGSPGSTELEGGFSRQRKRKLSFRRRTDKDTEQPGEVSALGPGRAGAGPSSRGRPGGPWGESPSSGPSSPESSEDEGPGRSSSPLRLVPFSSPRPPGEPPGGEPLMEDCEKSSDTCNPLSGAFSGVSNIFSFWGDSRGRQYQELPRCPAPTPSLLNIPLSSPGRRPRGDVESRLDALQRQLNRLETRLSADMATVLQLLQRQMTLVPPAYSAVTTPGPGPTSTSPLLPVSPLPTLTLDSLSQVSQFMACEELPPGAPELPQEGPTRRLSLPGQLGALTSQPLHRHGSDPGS

[14] = Volume of distribution at steady state in Balb/c mouse at 1 mg/kg, iv; type: ADME, organism-based; settings: Balb/c, in vivo, read-out: Vdss; method in brief: as §1
Mus musculus [15] = assay: Unbound AUC in Balb/c mouse at 1 mg/kg, iv; type: ADME, organism-based; settings: in vivo; method in brief: as §1
physchem [16] = settings: buffer, pH 7.4
Cytochrome P450 3A4 [17] = molecular target: T1, Cytochrome P450 3A4; settings: liver microsomes
[18] = molecular target: T2, Voltage-gated inwardly rectifying potassium channel KCNH2; remark: listed apart in the source

Compound	logD at 1.5 h (physchem [4])	solubility kinetic at 1.5 h (physchem [16]) [µM]	other results
COc1ccc(CC(=O)N2CCN(c3nc(N)nc4scnc34)CC2)cc1OC	1.5	> 350	
Cc1cccc(NC(=O)N2CCN(c3nc(N)nc4scnc34)CC2)c1	2.81	34 (≈ 12.6 µg/mL)	
Nc1nc(N2CCN(C(=O)COc3ccc(Cl)cc3)CC2)c2ncsc2n1	2.68	13 (≈ 5.26 µg/mL)	
Nc1nc(N2CCN(C(=O)c3cc4ccccc4[nH]3)CC2)c2ncsc2n1	2.84	14 (≈ 5.31 µg/mL)	
COc1ccc(NC(=O)N2CCN(c3nc(N)nc4scnc34)CC2)c(C)c1	2.03	33 (≈ 13.2 µg/mL)	
COc1ccc(NC(=O)N2CCN(c3nc(N)nc4scnc34)CC2)c(C)n1	1.65	207 (≈ 82.9 µg/mL)	
Cc1ccccc1NC(=O)N1CCN(c2nc(N)nc3scnc23)CC1	2.12	33 (≈ 12.2 µg/mL)	
COc1ccc(NC(=O)N2CCN(c3nc(N)nc4sncc34)[C@@H](C)C2)c(C)c1	1.96	> 350	solubility thermodynamic at 1.5 h [3]: 52 µM (≈ 21.5 µg/mL)
COc1ccc(NC(=O)N2CCN(c3nc(N)nc4sccc34)[C@@H](C)C2)c(C)c1	2.39	82 (≈ 33.8 µg/mL)	

More lines, main results first:

logD at 1.5 h (physchem [4])	solubility kinetic at 1.5 h (physchem [16]) [µM]	Compound	other results
2.32	> 350	COc1ccc(NC(=O)N2CCN(c3nc(N)nc4scnc34)[C@@H](C)C2)cc1	half-life [1]: 54 min; CL/F [2]: 42 mL/min/kg; solubility thermodynamic at 1.5 h [3]: 30 µM (≈ 12 µg/mL); bioavailability [5]: 68%; clearance [6]: 29 mL/min/kg; fraction unbound [7]: 0.02; fCmax (Mus musculus [8]): 194 nM; microsomal CLint at 0.75 h, 3 µM (in vitro [9]): 35 µL/min/mg; microsomal CLint at 0.75 h, 3 µM (in vitro [10]): 14 µL/min/mg; IC50 (Cytochrome P450 3A4 [11]): > 20 µM; fAUC (Mus musculus [12]): 0.205 µM·h; IC50 [13]: 17 µM; Vd [14]: 1 L/kg; fAUC (Mus musculus [15]): 0.03 µM·h
2.55	21 (≈ 7.76 µg/mL)	Cc1ccc(NC(=O)N2CCN(c3nc(N)nc4scnc34)CC2)cc1	
	160 (≈ 66.2 µg/mL)	COc1ccc(NC(=O)N2CCN(c3nc(N)nc4scnc34)[C@@H](C)C2)c(C)c1	solubility thermodynamic at 1.5 h [3]: 3 µM (≈ 1.24 µg/mL)
	170 (≈ 70.3 µg/mL)	COc1ccc(NC(=O)N2CCN(c3nc(N)nc4scnc34)[C@H](C)C2)c(C)c1	Therm_solubility [3]: Nd(Insoluble)
	> 350	COc1ccc(NC(=O)N2CC3CCC(C2)N3c2nc(N)nc3scnc23)cc1	Therm_solubility [3]: Nd(Insoluble); IC50 (Cytochrome P450 3A4 [17]): Nd(Insoluble); IC50 [18]: Nd(Insoluble)
	88 (≈ 36.4 µg/mL)	COc1ccc(NC(=O)N2C[C@H](C)N(c3nc(N)nc4scnc34)C[C@H]2C)cc1	Therm_solubility [3]: Nd(Insoluble); IC50 (Cytochrome P450 3A4 [17]): Nd(Insoluble); IC50 [18]: Nd(Insoluble)
2.22	33 (≈ 13.2 µg/mL)	COc1ccc(CNC(=O)N2CCN(c3nc(N)nc4scnc34)CC2)cc1	
	83 (≈ 34.3 µg/mL)	COc1ccc(NC(=O)N2C[C@@H](C)N(c3nc(N)nc4scnc34)[C@@H](C)C2)cc1	Therm_solubility [3]: Nd(Insoluble); IC50 (Cytochrome P450 3A4 [17]): Nd(Insoluble); IC50 [18]: Nd(Insoluble)
	> 350	COc1ccc(NC(=O)N2CCN(c3nc(N)nc4scnc34)[C@@H](C)C2)c(C)n1	solubility thermodynamic at 1.5 h [3]: 362 µM (≈ 150 µg/mL); IC50 (Cytochrome P450 3A4 [11]): > 20 µM; IC50 [13]: > 30 µM
